How the values were obtained:
Staphylococcus aureus [1] = assay: Antibiofilm activity against methicillin-resistant Staphylococcus aureus BAA-1685 after 24 hrs by crystal violet staining based assay; assay type: functional; conditions: BAA-1685, 24 h
Acinetobacter baumannii [2] = assay: Antibiofilm activity against Acinetobacter baumannii ATCC 19606 after 24 hrs by crystal violet staining based assay; assay type: functional; conditions: ATCC 19606, 24 h
Acinetobacter baumannii [3] = assay: Potentiation of meropenem-induced antibacterial activity against Acinetobacter baumannii AB5075 assessed as meropenem MIC at 10 uM measured after 16 to 18 hrs by serial dilution assay (reference value: 32 ug/ml); assay type: functional
Staphylococcus aureus [4] = assay: Potentiation of oxacillin-induced antibacterial activity against methicillin-resistant Staphylococcus aureus BAA-1556 assessed as oxacillin MIC at 10 uM measured after 16 to 18 hrs by serial dilution assay (reference value: 32 ug/ml); assay type: functional
Acinetobacter baumannii [5] = assay: Antibiofilm activity against Acinetobacter baumannii ATCC 19606 at 50 uM after 24 hrs by crystal violet staining based assay relative to control; assay type: functional; conditions: ATCC 19606, 24 h
Staphylococcus aureus [6] = assay: Potentiation of oxacillin-induced antibacterial activity against methicillin-resistant Staphylococcus aureus BAA-1556 assessed as oxacillin MIC at 5 uM measured after 16 to 18 hrs by serial dilution assay (reference value: 32 ug/ml); assay type: functional
Staphylococcus aureus [7] = assay: Potentiation of oxacillin-induced antibacterial activity against methicillin-resistant Staphylococcus aureus BAA-1556 assessed as oxacillin MIC at 40 uM measured after 16 to 18 hrs by serial dilution assay (reference value: 32 ug/ml); assay type: functional
Staphylococcus aureus [8] = assay: Potentiation of vancomycin-induced antibacterial activity against vancomycin intermediate Staphylococcus aureus ATCC 700699 assessed as vancomycin MIC at 25 uM measured after 16 to 18 hrs by serial dilution assay (reference value: 8 ug/ml); assay type: functional; conditions: Mu50
In short: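 Vancomycin MIC was measured against vancomycin-intermediate S. aureus ATCC 700699 with the alkaloid co-dosed at a fixed concentration. Levels used across the series were 25 and 50 µM.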

Acinetobacter baumannii [9] = assay: Antibiofilm activity against Acinetobacter baumannii ATCC 19606 at 100 uM after 24 hrs by crystal violet staining based assay relative to control; assay type: functional; conditions: ATCC 19606, 24 h
Staphylococcus aureus [10] = assay: Potentiation of vancomycin-induced antibacterial activity against vancomycin intermediate Staphylococcus aureus ATCC 700699 assessed as vancomycin MIC at 50 uM measured after 16 to 18 hrs by serial dilution assay (reference value: 8 ug/ml); assay type: functional; conditions: Mu50
Pseudomonas aeruginosa = assay: Antibiofilm activity against Pseudomonas aeruginosa PA14 after 24 hrs by crystal violet staining based assay; assay type: functional; conditions: PA14, 24 h
Staphylococcus aureus [11] = assay: Potentiation of oxacillin-induced antibacterial activity against methicillin-resistant Staphylococcus aureus BAA-1556 assessed as oxacillin MIC at 50 uM measured after 16 to 18 hrs by serial dilution assay (reference value: 32 ug/ml); assay type: functional
Staphylococcus aureus [12] = assay: Ratio of oxacillin MIC for methicillin-resistant Staphylococcus aureus BAA-1556 in presence of test compound to oxacillin MIC for methicillin-resistant Staphylococcus aureus harboring vraR mutant in presence of test compound; assay type: functional
Staphylococcus aureus [13] = assay: Potentiation of oxacillin-induced antibacterial activity against methicillin-resistant Staphylococcus aureus NE481 assessed as oxacillin MIC at 25 uM measured after 16 to 18 hrs by serial dilution assay (reference value: 1 ug/ml)
Staphylococcus aureus [14] = assay: Potentiation of oxacillin-induced antibacterial activity against methicillin-resistant Staphylococcus aureus BAA-1556 assessed as oxacillin MIC at 25 uM measured after 16 to 18 hrs by serial dilution assay (reference value: 32 ug/ml); assay type: functional
Staphylococcus aureus [15] = assay: Potentiation of oxacillin-induced antibacterial activity against methicillin-resistant Staphylococcus aureus harboring vraR mutant assessed as oxacillin MIC at 25 uM measured after 16 to 18 hrs by serial dilution assay; assay type: functional

Row | SMILES | IC50 (Staphylococcus aureus [1]) | IC50 (Acinetobacter baumannii [2]) | MIC (Acinetobacter baumannii [3]) | MIC (Staphylococcus aureus [4]) | inhibition at 50 µM (Acinetobacter baumannii [5]) | MIC (Staphylococcus aureus [6]) | MIC (Staphylococcus aureus [7]) | MIC (Staphylococcus aureus [8]) | inhibition at 100 µM (Acinetobacter baumannii [9]) | MIC (Staphylococcus aureus [10]) | IC50 (Pseudomonas aeruginosa) | MIC (Staphylococcus aureus [11]) | Ratio (Staphylococcus aureus [12]) | MIC (Staphylococcus aureus [13]) | MIC (Staphylococcus aureus [14]) | MIC (Staphylococcus aureus [15])
1 | Nc1ncc([C@@H]2[C@@H](CNC(=O)c3cc(Br)c[nH]3)[C@H](CNC(=O)c3cc(Br)c[nH]3)[C@H]2c2cnc(N)[nH]2)[nH]1 | 37.6 µM | 30.5 µM |  |  |  |  |  |  |  |  |  |  |  |  |  | 
2 | Nc1ncc([C@@H]2[C@@H](CNC(=O)c3cc(Br)c(Br)[nH]3)[C@H](CNC(=O)c3cc(Br)c(Br)[nH]3)[C@H]2c2cnc(N)[nH]2)[nH]1 | 15.3 µM | > 50 µM | 8 µg/mL | 2 µg/mL | 48% | 8 µg/mL |  |  |  |  |  |  |  |  |  | 
3 | Nc1nc([C@@H]2c3[nH]c(N)nc3C[C@H](CNC(=O)c3cc(Br)c[nH]3)[C@H]2CNC(=O)c2cc(Br)c(Br)[nH]2)c[nH]1 [BROMOAGELIFERIN] | 10.6 µM | 28.3 µM | 8 µg/mL | 2 µg/mL |  | 16 µg/mL |  |  |  |  |  |  |  |  |  | 
4 | Nc1ncc(/C=C/CNC(=O)c2cc(Br)c(Br)[nH]2)[nH]1 [OROIDIN] | 77.3 µM | > 100 µM |  |  |  |  | 2 µg/mL | 4 µg/mL | 29% | 2 µg/mL | 166 µM | 0.5 µg/mL | 4 | 0.5 µg/mL | 8 µg/mL | 2 µg/mL
